From ChEMBL document CHEMBL1129967, “3'-Chloro-3 alpha-(diphenylmethoxy)tropane but not 4'-chloro-3 alpha-(diphenylmethoxy)tropane produces a cocaine-like behavioral profile” (J Med Chem, 1997)
pIC50, pKi: −log10 of the molar value.

What was measured:
[1] = target: T1, Sodium-dependent dopamine transporter (Rattus norvegicus, UniProt P23977); assay: Displacement of [3H]WIN-35428 binding to the dopamine transporter (DAT) in Rat Caudate Putamen
[2] = target: T2, Muscarinic acetylcholine receptor M1 (Rattus norvegicus, UniProt P08482); assay: Displacement of [3H]pirenzepine binding at Muscarinic acetylcholine receptor M1 in rat brain P2 membranes.; type: cell membranes, Membrane
T2 sequence (P08482 whole entry): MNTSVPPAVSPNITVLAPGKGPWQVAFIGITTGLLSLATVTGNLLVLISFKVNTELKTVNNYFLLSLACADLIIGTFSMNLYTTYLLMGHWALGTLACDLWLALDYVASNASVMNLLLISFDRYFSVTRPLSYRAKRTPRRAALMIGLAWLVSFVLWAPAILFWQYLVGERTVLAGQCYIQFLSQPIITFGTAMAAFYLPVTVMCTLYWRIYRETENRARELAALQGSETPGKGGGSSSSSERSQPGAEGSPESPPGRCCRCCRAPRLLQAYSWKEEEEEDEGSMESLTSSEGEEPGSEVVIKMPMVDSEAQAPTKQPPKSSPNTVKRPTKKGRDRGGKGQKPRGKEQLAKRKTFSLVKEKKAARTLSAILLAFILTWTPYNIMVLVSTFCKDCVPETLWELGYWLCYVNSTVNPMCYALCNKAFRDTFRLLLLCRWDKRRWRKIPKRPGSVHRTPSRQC
Procedure, shortened: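 Rat brain P2 membranes (0.3 mg protein) in 50 mM Tris-HCl pH 7.4 with 5 mM MgCl2 and 5 nM [3H]pirenzepine. Nine competitor concentrations (0.03–300 nM), 60 min at 37 °C, filtered. Nonspecific binding defined with 10 μM QNB.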

[3] = target: Norepinephrine transporter (Rattus norvegicus) (UniProt Q9WTR4); assay: Percent inhibition at 10 uM for displacement of [3H]- desmethylimipramine binding at the norepinephrine transporter (NET) in rat cortex.
Sequence of Norepinephrine transporter (Rattus norvegicus) (Q9WTR4 as listed by the source): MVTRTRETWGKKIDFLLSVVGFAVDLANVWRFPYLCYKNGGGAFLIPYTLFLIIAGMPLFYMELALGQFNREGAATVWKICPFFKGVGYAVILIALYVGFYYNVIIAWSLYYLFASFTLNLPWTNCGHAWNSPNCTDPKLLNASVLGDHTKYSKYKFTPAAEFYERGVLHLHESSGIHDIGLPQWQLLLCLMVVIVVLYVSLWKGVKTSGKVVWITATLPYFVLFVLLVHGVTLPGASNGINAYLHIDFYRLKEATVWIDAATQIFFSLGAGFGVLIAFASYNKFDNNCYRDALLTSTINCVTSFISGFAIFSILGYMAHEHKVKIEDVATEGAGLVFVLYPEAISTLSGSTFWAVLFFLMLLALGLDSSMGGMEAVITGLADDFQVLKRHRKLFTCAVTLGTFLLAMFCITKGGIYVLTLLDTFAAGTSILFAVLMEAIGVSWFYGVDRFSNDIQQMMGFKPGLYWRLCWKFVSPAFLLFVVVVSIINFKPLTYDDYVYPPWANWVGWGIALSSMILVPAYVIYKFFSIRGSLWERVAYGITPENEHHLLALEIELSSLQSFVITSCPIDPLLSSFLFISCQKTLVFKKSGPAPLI
Procedure, shortened: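 Run by a contract screening service under a published method: [3H]desmethylimipramine at 3.0 nM final concentration.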

[4] = target: T1, Sodium-dependent dopamine transporter; assay: [3H]-Dopamine uptake inhibition in rat caudate putamen; type: functional, tissue-based
Procedure, shortened: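 Rat caudate putamen chopped into 225 μm slices, in oxygenated Krebs-HEPES at 37 °C. Filtered, tracer extracted with methanol/HCl and counted; filter blank subtracted. IC50 from the linear portion of the concentration–response curve by linear regression.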

[5] = target: Sodium-dependent serotonin transporter (Rattus norvegicus) (UniProt P31652); assay: Percent inhibition at 10 uM for displacement of [3H]- citalopram binding at the serotonin transporter (5HTT).
Sequence of Sodium-dependent serotonin transporter (Rattus norvegicus) (P31652 whole entry): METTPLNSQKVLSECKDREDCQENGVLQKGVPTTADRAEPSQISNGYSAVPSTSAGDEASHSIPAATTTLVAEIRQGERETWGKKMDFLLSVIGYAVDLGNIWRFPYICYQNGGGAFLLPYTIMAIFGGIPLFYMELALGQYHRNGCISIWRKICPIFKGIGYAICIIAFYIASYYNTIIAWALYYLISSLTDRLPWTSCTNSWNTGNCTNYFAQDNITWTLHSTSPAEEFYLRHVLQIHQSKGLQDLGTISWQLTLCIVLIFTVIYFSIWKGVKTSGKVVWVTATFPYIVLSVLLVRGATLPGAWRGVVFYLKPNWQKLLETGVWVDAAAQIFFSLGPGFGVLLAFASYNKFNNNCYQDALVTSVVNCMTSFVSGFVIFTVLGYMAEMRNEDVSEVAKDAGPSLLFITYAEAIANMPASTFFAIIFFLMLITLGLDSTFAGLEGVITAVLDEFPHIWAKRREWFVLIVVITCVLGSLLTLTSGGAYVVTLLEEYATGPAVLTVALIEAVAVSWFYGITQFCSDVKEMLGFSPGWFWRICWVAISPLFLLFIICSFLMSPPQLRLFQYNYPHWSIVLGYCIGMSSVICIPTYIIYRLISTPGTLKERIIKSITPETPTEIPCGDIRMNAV
Procedure, shortened: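 Run by a contract screening service under a published method: [3H]citalopram at 0.7 nM final concentration.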

[6] = target: Sodium-dependent dopamine transporter (Rattus norvegicus) (UniProt P23977); assay: Selectivity ratio for [3H]-DA uptake inhibition to DAT binding; type: functional
Sequence of Sodium-dependent dopamine transporter (Rattus norvegicus) (P23977 whole entry): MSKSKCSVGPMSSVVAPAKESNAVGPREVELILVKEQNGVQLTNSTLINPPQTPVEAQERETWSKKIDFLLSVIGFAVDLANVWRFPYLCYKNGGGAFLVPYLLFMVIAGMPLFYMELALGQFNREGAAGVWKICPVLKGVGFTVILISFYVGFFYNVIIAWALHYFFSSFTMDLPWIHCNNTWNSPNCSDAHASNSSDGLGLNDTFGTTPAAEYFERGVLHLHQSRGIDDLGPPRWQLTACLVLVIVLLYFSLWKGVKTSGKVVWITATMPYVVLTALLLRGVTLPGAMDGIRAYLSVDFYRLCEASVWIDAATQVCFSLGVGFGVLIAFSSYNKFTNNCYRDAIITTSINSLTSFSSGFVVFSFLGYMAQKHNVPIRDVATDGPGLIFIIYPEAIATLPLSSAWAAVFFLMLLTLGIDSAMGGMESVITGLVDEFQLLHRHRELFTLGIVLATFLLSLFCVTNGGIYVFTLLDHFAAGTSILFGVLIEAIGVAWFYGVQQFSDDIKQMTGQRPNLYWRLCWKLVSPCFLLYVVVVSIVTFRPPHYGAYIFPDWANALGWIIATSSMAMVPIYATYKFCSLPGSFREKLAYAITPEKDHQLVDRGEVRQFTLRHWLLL

T1 sequence (P23977 whole entry): as above

| SMILES | pKi [1] | pKi [2] | I [3] [%] | pIC50 [4] | I [5] [%] | Selectivity ratio [6] |
| --- | --- | --- | --- | --- | --- | --- |
| CN1[C@@H]2CC[C@H]1C[C@@H](OC(c1ccccc1)c1ccccc1N)C2 (some centres not stated) [AMINOBENZTROPINE] | 5.74 | 8.95 | 14 | 6.43 | 16 | 0.2 |
| CN1C2CCC1CC(OC(c1ccccc1)c1ccc(Cl)cc1)C2 (configuration not stated) | – | 8.83 | 32 | – | 34 | 3.8 |
| CN1[C@@H]2CC[C@H]1C[C@@H](OC(c1ccccc1)c1cccc(C(F)(F)F)c1)C2 (some centres not stated) | 6.73 | 8.60 | 78.5 | 6.34 | 59.8 | 2.4 |
| Cc1ccccc1C(O[C@H]1C[C@H]2CC[C@@H](C1)N2C)c1ccccc1 (some centres not stated) | 6.51 | 9.30 | 66.5 | 5.92 | 35.7 | 3.9 |
| CN1[C@@H]2CC[C@H]1C[C@@H](OC(c1ccccc1)c1ccccc1Cl)C2 (some centres not stated) | 6.64 | 9.39 | 76.1 | 6.00 | 55.4 | 4.4 |
| CN1[C@@H]2CC[C@H]1C[C@@H](OC(c1ccccc1)c1cccc(F)c1)C2 (some centres not stated) | 7.16 | 9.22 | 82.4 | 6.60 | 42.2 | 3.7 |
| CN1[C@@H]2CC[C@H]1C[C@@H](OC(c1cccc(F)c1)c1cccc(F)c1)C2 | 7.32 | 9.07 | 75.6 | 6.39 | 72.6 | 8.6 |
| CN1[C@@H]2CC[C@H]1C[C@@H](OC(c1ccccc1)c1cccc(Cl)c1)C2 (some centres not stated) | 7.67 | 9.01 | 74.7 | 6.64 | 24.5 | 10.6 |
| CN1[C@@H]2CC[C@H]1C[C@@H](OC(c1ccccc1)c1ccccc1F)C2 (some centres not stated) | 7.30 | 9.37 | 17.8 | 6.85 | 22.3 | 2.8 |
